Laboratory results reported in ChEMBL document CHEMBL4038306, “Development of an Aryloxazole Class of Hepatitis C Virus Inhibitors Targeting the Entry Stage of the Viral Replication Cycle” (J Med Chem, 2017).

Assays:
[1] = AUClast in CD-1 mouse liver at 0.1 mg/kg, ip administered as single dose after 24 hrs by UPLC-MS/MS method; format: ADME, organism-based
Procedure, shortened: (§1)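 Adult male CD-1 mice (25–39 g), one i.p. dose of 0.1, 1 or 10 mg/kg. […] Drug levels measured by UPLC–MS/MS and reported as means ± SEM. […] Serum ALT was also monitored.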

[2] = AUClast in CD-1 mouse plasma at 10 mg/kg, ip administered as single dose after 24 hrs by UPLC-MS/MS method; format: ADME, organism-based; procedure, shortened: as §1
[3] = Tmax in CD-1 mouse liver at 0.1 mg/kg, ip administered as single dose after 24 hrs by UPLC-MS/MS method; format: ADME, organism-based; procedure, shortened: as §1
[4] = Permeability of the compound by PAMPA; format: physicochemical; conditions: read-out: permeability
Procedure, shortened: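 Passive diffusion measured by stirred double-sink PAMPA; permeability expressed in 10⁻⁶ cm/s.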

[5] = Cmax in CD-1 mouse liver at 0.1 mg/kg, ip administered as single dose after 24 hrs by UPLC-MS/MS method; format: ADME, organism-based; parameters: dose 0.1 mg/kg, route intraperitoneal; procedure, shortened: as §1
[6] = Cmax in CD-1 mouse liver at 10 mg/kg, ip administered as single dose after 24 hrs by UPLC-MS/MS method; format: ADME, organism-based; parameters: dose 10 mg/kg, route intraperitoneal; procedure, shortened: as §1
Plasma [7] = assay: AUC (infinity) in CD-1 mouse plasma at 0.1 mg/kg, ip administered as single dose after […] by UPLC-MS/MS method; format: ADME, organism-based; parameters: dose 0.1 mg/kg, time infinity, route intraperitoneal; conditions: in vivo
[8] = Ratio of Cmax in CD-1 mouse liver to plasma at 0.1 mg/kg, ip administered as single dose after 24 hrs; format: ADME, organism-based
Procedure, shortened: (§2)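 Adult male CD-1 mice (25–39 g) received one intraperitoneal dose. Plasma and liver were sampled at set time points, n = 3 mice per time point. Compound levels were measured by UPLC–MS/MS.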

[9] = Ratio of Cmax in CD-1 mouse liver to plasma at 0.1 mg/kg, ip administered as single dose after […]; format: ADME, organism-based; conditions: liver and plasma
[10] = Cmax in CD-1 mouse plasma at 10 mg/kg, ip administered as single dose after 24 hrs by UPLC-MS/MS method; format: ADME, organism-based; parameters: dose 10 mg/kg, route intraperitoneal; procedure, shortened: as §1
[11] = AUClast in CD-1 mouse liver at 0.1 mg/kg, ip administered as single dose after […] by UPLC-MS/MS method; format: ADME, organism-based
[12] = Ratio of AUClast in CD-1 mouse liver to plasma at 0.1 mg/kg, ip administered as single dose after […]; format: ADME, organism-based; conditions: read-out: Ratio AUC
[13] = Ratio of AUClast in CD-1 mouse liver to plasma at 1 mg/kg, ip administered as single dose after 24 hrs; format: ADME, organism-based; conditions: read-out: Ratio AUC
Procedure, shortened: (§3)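 Adult male CD-1 mice (25–39 g), n = 3 per sampling time point, given one i.p. dose (0.1, 1 or 10 mg/kg). Plasma and liver levels measured by UPLC–MS/MS. […] Serum ALT was monitored alongside.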

[14] = Drug uptake in CD-1 mouse liver at 1 mg/kg, ip administered as single dose after 24 hrs by UPLC-MS/MS method; format: ADME, organism-based; conditions: read-out: Drug uptake; procedure, shortened: as §1
[15] = Tmax in CD-1 mouse plasma at 0.1 mg/kg, ip administered as single dose after 24 hrs by UPLC-MS/MS method; format: ADME, organism-based; procedure, shortened: as §1
[16] = Cmax in CD-1 mouse plasma at 1 mg/kg, ip administered as single dose after 24 hrs by UPLC-MS/MS method; format: ADME, organism-based; parameters: dose 1 mg/kg, route intraperitoneal; procedure, shortened: as §1
[17] = Tmax in CD-1 mouse liver at 1 mg/kg, ip administered as single dose after 24 hrs by UPLC-MS/MS method; format: ADME, organism-based; procedure, shortened: as §1
[18] = AUClast in CD-1 mouse liver at 1 mg/kg, ip administered as single dose after 24 hrs by UPLC-MS/MS method; format: ADME, organism-based; procedure, shortened: as §1
[19] = Cmax in CD-1 mouse liver at 0.1 mg/kg, ip administered as single dose after […] by UPLC-MS/MS method; format: ADME, organism-based; parameters: dose 0.1 mg/kg, route intraperitoneal
[20] = Ratio of AUC (infinity) in CD-1 mouse liver to plasma at 0.1 mg/kg, ip administered as single dose after […]; format: ADME, organism-based; conditions: read-out: Ratio AUC
[21] = AUClast in CD-1 mouse plasma at 1 mg/kg, ip administered as single dose after 24 hrs by UPLC-MS/MS method; format: ADME, organism-based; procedure, shortened: as §1
[22] = Ratio of Cmax in CD-1 mouse liver to plasma at 10 mg/kg, ip administered as single dose after 24 hrs; format: ADME, organism-based; procedure, shortened: as §2
[23] = Tmax in CD-1 mouse plasma at 1 mg/kg, ip administered as single dose after 24 hrs by UPLC-MS/MS method; format: ADME, organism-based; procedure, shortened: as §1
[24] = Drug uptake in CD-1 mouse liver at 0.1 mg/kg, ip administered as single dose after 5 mins by UPLC-MS/MS method; format: ADME, organism-based; conditions: read-out: Drug uptake; procedure, shortened: as §1
[25] = Tmax in CD-1 mouse liver at 0.1 mg/kg, ip administered as single dose after […] by UPLC-MS/MS method; format: ADME, organism-based
[26] = Ratio of AUClast in CD-1 mouse liver to plasma at 0.1 mg/kg, ip administered as single dose after 24 hrs; format: ADME, organism-based; conditions: read-out: Ratio AUC; procedure, shortened: as §3
[27] = AUClast in CD-1 mouse plasma at 0.1 mg/kg, ip administered as single dose after 24 hrs by UPLC-MS/MS method; format: ADME, organism-based; procedure, shortened: as §1
[28] = Cmax in CD-1 mouse liver at 1 mg/kg, ip administered as single dose after 24 hrs by UPLC-MS/MS method; format: ADME, organism-based; parameters: dose 1 mg/kg, route intraperitoneal; procedure, shortened: as §1
[29] = Tmax in CD-1 mouse liver at 10 mg/kg, ip administered as single dose after 24 hrs by UPLC-MS/MS method; format: ADME, organism-based; procedure, shortened: as §1
[30] = AUClast in CD-1 mouse liver at 10 mg/kg, ip administered as single dose after 24 hrs by UPLC-MS/MS method; format: ADME, organism-based; procedure, shortened: as §1
[31] = Ratio of AUClast in CD1 mouse liver to plasma at 10 mg/kg, ip administered as single dose after 24 hrs; format: ADME, organism-based; conditions: CD-1, mouse, read-out: Ratio AUC; procedure, shortened: as §3
[32] = Tmax in CD-1 mouse plasma at 10 mg/kg, ip administered as single dose after 24 hrs by UPLC-MS/MS method; format: ADME, organism-based; procedure, shortened: as §1
Plasma [33] = assay: Cmax in CD-1 mouse plasma at 0.1 mg/kg, ip administered as single dose after […] by UPLC-MS/MS method; format: ADME, organism-based; parameters: dose 0.1 mg/kg, route intraperitoneal; conditions: in vivo
Plasma [34] = assay: Tmax in CD-1 mouse plasma at 0.1 mg/kg, ip administered as single dose after […] by UPLC-MS/MS method; format: ADME, organism-based; conditions: in vivo
[35] = AUClast in CD-1 mouse plasma at 0.1 mg/kg, ip administered as single dose after […] by UPLC-MS/MS method; format: ADME, organism-based
[36] = Ratio of Cmax in CD-1 mouse liver to plasma at 1 mg/kg, ip administered as single dose after 24 hrs; format: ADME, organism-based; procedure, shortened: as §2
[37] = Cmax in CD-1 mouse plasma at 0.1 mg/kg, ip administered as single dose after 24 hrs by UPLC-MS/MS method; format: ADME, organism-based; parameters: dose 0.1 mg/kg, route intraperitoneal; procedure, shortened: as §1

Cc1oc(-c2ccc(Cl)c(Cl)c2)nc1CN1CCC(C(=O)NCCCN2C[C@H](C)C[C@H](C)C2)CC1
AUC(0-t) at 24 h [1]: 19.7 µM·h
AUC(0-t) at 24 h [2]: 17.6 µM·h
Tmax [3]: 7 h
Papp [4]: 522 ×10⁻⁶ cm/s
Cmax [5]: 1110 nM
Cmax [6]: 34500 nM
AUC (Plasma [7]): 0.0639 µM·h
Kp at 24 h [8]: 126
Kp at […] [9]: 126
Cmax [10]: 4740 nM
AUC(0-t) at […] [11]: 52.3 µM·h
Kp at […] [12]: 448
Kp at 24 h [13]: 224
concentration at 24 h [14]: 3330 to 9820 nM
Tmax [15]: 4.98 min
Cmax [16]: 146 nM
Tmax [17]: 4 h
AUC(0-t) at 24 h [18]: 197 µM·h
Cmax at […] [19]: 1110 nM
Kp at […] [20]: 510
AUC(0-t) at 24 h [21]: 0.88 µM·h
Kp at 24 h [22]: 7
Tmax [23]: 0.25 h
concentration at 5 min [24]: 390 nM
Tmax at […] [25]: 7 h
Kp at 24 h [26]: 399
AUC(0-t) at 24 h [27]: 0.0494 µM·h
Cmax [28]: 9820 nM
Tmax [29]: 7 h
AUC(0-t) at 24 h [30]: 719 µM·h
Kp at 24 h [31]: 41
Tmax [32]: 4.98 min
Cmax (Plasma [33]): 8.76 nM
Tmax (Plasma [34]): 4.98 min
AUC(0-t) at […] [35]: 0.117 µM·h
Kp at 24 h [36]: 67
Cmax [37]: 8.76 nM
